CHRM4 PAM: CHRM4 positive allosteric modulation; P08173; CHO-K1 hM4/Gqi5, Fluo-8 calcium fluorescence, ACh EC20; 0% = ACh EC20, 100% = maximal ACh; activation, % at 3 µM; 0.4% of 360,000 active; AID 624126;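 active means activation above its plate's cutoff, the mean activation of sample wells plus 3 SD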
M4 ag: CHRM4 agonism in calcium assay; P08173; CHO-K1 hM4/Gqi5, Fluo-8 calcium fluorescence; vehicle 0%, full acetylcholine response 100%; activation, % at 3 µM; 0.14% of 360,000 active; AID 624127;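 active means activation above the run mean over all test wells plus 3 SD, cut at about 32% in these data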;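 further: peak over basal fluorescence ratio per well then scaled between controls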
CHRM5 antagonist: antagonists of human muscarinic M5 receptor (CHRM5) | CHO-hM5 cells, Fluo-8 calcium fluorescence, ACh EC80 | 0.59% of 360,000 active | P08912 | inhibition, % at 3 µM;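 active means inhibition above a per-plate cutoff, the mean of that plate's test compounds plus 3 SD, cut at about 27% in these data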
M5 ag: CHRM5 agonism in calcium assay; P08912; CHO-K1 hM5 cells, Fluo-8 calcium fluorescence; 0% DMSO wells, 100% maximal acetylcholine response; activation, % at 3 µM; 0.19% of 360,000 active;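 active means activation above the run's mean over test compounds plus 3 SD, cut at about 23% in these data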;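 further: signal is peak over basal fluorescence ratio across the kinetic read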
M4 antag: blocks acetylcholine activation of human M4 receptor. P08173. inhibition, % at 3 µM. CHO-hM4 cells, ACh EC80, Fluo-8 calcium fluorescence. AID 624125. 0.73% of 360,000 active;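 active means inhibition above its plate's cutoff, the mean inhibition of sample wells plus 3 SD, cut at about 27% in these data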
M5 PAM: positive allosteric modulators of human muscarinic M5 receptor; P08912; activation, % at 3 µM; CHO-K1 hM5, Fluo-8 calcium, ACh EC20 PAM; 0% = ACh EC20, 100% = ACh EC100; 0.3% of 360,000 active; AID 624038;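 active means activation above the run cutoff, the mean activation of all test compounds plus 3 SD, cut at about 18% in these data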
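Test system: CHO-K1 hM5 cells / Doses: single-point, 3 µM nominal / Times: Post-acetylcholine fluorescence recording 140 s / Technique: Fluo-8 calcium fluorescence / Measure: Max/basal fluorescence ratio as % of EC20–EC100 ACh window / Benchmarks: low control EC20 acetylcholine (0%), high control EC100 acetylcholine (100%) / Replicates: one well per compound, no replicates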
Large screens that a line does not name were inactive; ! = not confirmed by another sample. Only some compounds are listed: those with a hit (about 1.9% of all), similar ones and a draw of the others.

CCOC(=O)[C@]12Cc3cc(C)ccc3[C@H]1N(C(C)C)C(=O)c1ccccc12	M5 PAM 22
COc1cccc(C(c2nnnn2-c2c(C)cccc2C)N2CCC(n3c(=O)[nH]c4ccccc43)CC2)c1OC (configuration not stated)	none
COC(=O)C(O)(c1ccc(NC(=S)NC(=O)c2ccc(Cl)cc2Cl)cc1)C(F)(F)F (configuration not stated)	none
COC(=O)C(O)(c1ccc(NC(=S)NC(=O)c2ccc(Cl)cc2Cl)c(C)c1)C(F)(F)F (configuration not stated)	CHRM5 antagonist 27
CCOC(=O)[C@]12Cc3cc(C)ccc3[C@H]1N(C1CCCCC1)C(=O)c1cc(OC)ccc12	M5 ag 50, M4 antag 65
O=C1NCN(c2ccccc2)C12CCN(C(c1cccs1)c1nnnn1Cc1ccccc1)CC2 (configuration not stated)	none
CCOC(=O)[C@]12Cc3cc(OC)ccc3[C@H]1N(C1CCCCC1)C(=O)c1cc(OC)ccc12	none
C(#CCN1CCCCC1)COCc1ccccc1	none
N#CC1c2ccccc2-n2nncc2CN1S(=O)(=O)c1cc(Cl)cc(Cl)c1 (configuration not stated)	none
ClC1C(Cl)C(Cl)C(Cl)C(Cl)C1Cl (configuration not stated)	CHRM5 antagonist 35!, M5 ag 84!
CC1(C(O)(C#CCN2CCCCC2)c2ccccc2)CCCC1 (configuration not stated)	CHRM5 antagonist 99, M4 antag 99
COc1ccc(C(CNC(=O)CCc2ccsc2)N(C)C)cc1 (configuration not stated)	none
CCOC(=O)[C@]12Cc3cc(C)ccc3[C@H]1N(Cc1ccccc1)C(=O)c1ccccc12	none
CCOC(=O)/C(CCCN(CC)CC)=N\O	CHRM5 antagonist 35, M4 antag 34
O=C(O)C1(Br)CC12c1ccccc1-c1ccccc12 (configuration not stated)	none
OC(CC#CCN1CCCCCC1)(c1ccccc1)C1CCCC1 (configuration not stated)	CHRM5 antagonist 84, M4 antag 91
CN(C)CC#CCC(O)(c1ccccc1)C1CCCC1 (configuration not stated)	CHRM5 antagonist 94, M4 antag 87
C=CCn1c(O)c(C(CC)=NCc2ccco2)c(=O)[nH]c1=O	none
C[C@]12CCC3C(CC[C@@H]4C[C@H](O)CC[C@]34C)C1CCC2=O (some centres not stated)	none
CCOC(=O)C(O)(c1ccc(NC(=S)NC(=O)c2ccc(Cl)cc2Cl)c(C)c1)C(F)(F)F (configuration not stated)	M4 ag 40, CHRM5 antagonist 37, M4 antag 31
Clc1ccccc1C1=NCc2nncn2-c2sc(Br)cc21	none
COC(=O)C1=CO[C@@H](C)[C@@H]2CN(CCc3c[nH]c4ccccc34)CC[C@H]12	CHRM5 antagonist 49
